From PubChem BioAssay AID463185 (Molecular Libraries Program, Specialized Chemistry Center, …, 2010)
Activity calls are given as the source filed them.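 The calls were made as follows: active = IC50 at or below 10 µM; inactive = the rest.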

System: HeLa UbG76V-GFP reporter degradation, GFP imaging
Test: blockers of UbG76V-GFP proteasomal turnover – imaging, human cells, dose response (AID 463185)
How it was run: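 System: UbG76V-GFP reporter HeLa cells / Also added: MG132 4 µM reporter accumulation step / Times: 1 h MG132, chase read 70–170 min / Detection: cell imaging of GFP fluorescence, mean of about 500 cells / Read-out: IC50 from Langmuir fit of % remaining decay rate versus DMSO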

SMILES | IC50
Cc1ccc(Nc2nc(N)nc(CCl)n2)cc1 | 26 µM (inactive)
Clc1ccc(CNc2nc(NCc3ccccc3)c3ccccc3n2)cc1Cl | 4.6 µM
COc1ccccc1Nc1nc(N)nc(CCl)n1 | 21 µM (inactive)
Cc1cccc(Nc2nc(N)nc(CCl)n2)c1C | 27 µM (inactive)
COc1ccc(CNc2nc(NCc3ccccc3)c3ccccc3n2)cc1 | 3.3 µM
Brc1ccccc1CNc1nc(NCc2ccccc2)c2ccccc2n1 | 6.7 µM
N#C/C(=C(\O)COC(=O)COc1ccc(Cl)cc1)c1nc2ccccc2[nH]1 | 2.6 µM
Fc1ccccc1CNc1nc(NCc2ccccc2)c2ccccc2n1 | 3.4 µM
Cc1cccc(CNc2nc(NCc3ccccc3)c3ccccc3n2)c1 | 4.1 µM
Nc1nc(CCl)nc(Nc2ccc(F)cc2)n1 | 31 µM (inactive)
Cc1ccccc1CNc1nc(NCc2ccccc2)c2ccccc2n1 | 10 µM
N#C/C(=C(\O)COC(=O)COc1cccc(Br)c1)c1nc2ccccc2[nH]1 | 5.9 µM
Cc1c(Cl)cccc1Nc1nc(N)nc(CCl)n1 | 5.9 µM
Nc1nc(CCl)nc(N(c2ccccc2)c2ccccc2)n1 | 10 µM
Nc1nc(CCl)nc(Nc2ccc(Cl)c(Cl)c2)n1 | 5.7 µM
CC(C)c1ccc(Nc2nc(N)nc(CCl)n2)cc1 | 14 µM (inactive)
CCc1nc2ccccc2n1CC(=O)OC/C(O)=C(/C#N)c1nc2ccccc2[nH]1 | 7.2 µM
N#C/C(=C(\O)COC(=O)CNc1ccc(C(F)(F)F)cc1[N+](=O)[O-])c1nc2ccccc2[nH]1 | 6.5 µM
Cc1cc(C)cc(OCC(=O)OC/C(O)=C(/C#N)c2nc3ccccc3[nH]2)c1 | 13 µM (inactive)
Cc1ccc(CNc2nc(NCc3ccccc3)c3ccccc3n2)cc1 | 2.4 µM
CCc1ccc(Nc2nc(N)nc(CCl)n2)cc1 | 18 µM (inactive)
Clc1cccc(CNc2nc(NCc3ccccc3)c3ccccc3n2)c1 | 3.7 µM
Nc1nc(CCl)nc(N2CCCc3ccccc32)n1 | 17 µM (inactive)

Second part, the molecule after the results:

IC50 | SMILES
1.1 µM | Fc1cccc(CNc2nc(NCc3ccccc3)c3ccccc3n2)c1
2.5 µM | FC(F)(F)c1ccc(CNc2nc(NCc3ccccc3)c3ccccc3n2)cc1
2.8 µM | Fc1ccc(CNc2nc(NCc3ccccc3)c3ccccc3n2)cc1
16 µM (inactive) | Cc1cc(OCC(=O)OC/C(O)=C(/C#N)c2nc3ccccc3[nH]2)ccc1Cl
14 µM (inactive) | Nc1nc(CCl)nc(Nc2cccc3ccccc23)n1
3.3 µM | Clc1ccc(CNc2nc(NCc3ccccc3)c3ccccc3n2)cc1
6.7 µM | Brc1ccc(CNc2nc(NCc3ccccc3)c3ccccc3n2)cc1
2.3 µM | c1ccc(CNc2nc(NCc3ccccc3)c3ccccc3n2)cc1
31 µM (inactive) | CN(c1ccccc1)c1nc(N)nc(CCl)n1
3.7 µM | Nc1nc(CCl)nc(Nc2ccc(Oc3ccccc3)cc2)n1
1.7 µM | COc1cccc(CNc2nc(NCc3ccccc3)c3ccccc3n2)c1
8 µM | Nc1nc(CCl)nc(Nc2ccc(Cl)cc2)n1
10.4 µM (inactive) | Nc1nc(CCl)nc(N2CCc3ccccc32)n1
10 µM | N#C/C(=C(\O)COC(=O)C1COc2ccccc2O1)c1nc2ccccc2[nH]1 (stereo not drawn)
1.3 µM | Brc1cccc(CNc2nc(NCc3ccccc3)c3ccccc3n2)c1
15 µM (inactive) | Cc1cccc(C)c1OCC(=O)OC/C(O)=C(/C#N)c1nc2ccccc2[nH]1
4.6 µM | FC(F)(F)c1cc(CNc2nc(NCc3ccccc3)c3ccccc3n2)ccc1Cl
4.1 µM | Clc1ccccc1CNc1nc(NCc2ccccc2)c2ccccc2n1
3.4 µM | N#C/C(=C(\O)COC(=O)c1ccccc1Cc1ccccc1)c1nc2ccccc2[nH]1
6.1 µM | CCCOc1ccc(C(=O)CCC(=O)OC/C(O)=C(/C#N)c2nc3ccccc3[nH]2)cc1
4.8 µM | COc1ccccc1CNc1nc(NCc2ccccc2)c2ccccc2n1
23 µM (inactive) | COc1cccc(Nc2nc(N)nc(CCl)n2)c1
6.3 µM | N#C/C(=C(\O)COC(=O)CCC(=O)c1ccc2c(c1)OCCO2)c1nc2ccccc2[nH]1
22 µM (inactive) | COc1cc([N+](=O)[O-])ccc1Nc1nc(N)nc(CCl)n1
13 µM (inactive) | Nc1nc(Nc2cccc(Cl)c2)nc(C(Cl)Cl)n1
